Assay results published in ChEMBL document CHEMBL2086292, “Chalcogenopyrylium compounds as modulators of the ATP-binding cassette transporters P-glycoprotein (P-gp/ABCB1) and multidrug resistance protein 1 (MRP1/ABCC1)” (J Med Chem, 2012).

Key:
[1] = molecular target: T1, MRP1 (Multidrug resistance-associated protein 1) (Homo sapiens, UniProt P33527); assay: Inhibition of human MRP1-mediated uptake of [3H]E2-17betaG in HEK cell membrane vesicles at 1 uM by liquid scintillation counting relative to control; assay type: cell membranes, HEK293; details: HEK cell membrane vesicles with human MRP1, probe [3H]E2-17betaG
T1 sequence (P33527 whole entry): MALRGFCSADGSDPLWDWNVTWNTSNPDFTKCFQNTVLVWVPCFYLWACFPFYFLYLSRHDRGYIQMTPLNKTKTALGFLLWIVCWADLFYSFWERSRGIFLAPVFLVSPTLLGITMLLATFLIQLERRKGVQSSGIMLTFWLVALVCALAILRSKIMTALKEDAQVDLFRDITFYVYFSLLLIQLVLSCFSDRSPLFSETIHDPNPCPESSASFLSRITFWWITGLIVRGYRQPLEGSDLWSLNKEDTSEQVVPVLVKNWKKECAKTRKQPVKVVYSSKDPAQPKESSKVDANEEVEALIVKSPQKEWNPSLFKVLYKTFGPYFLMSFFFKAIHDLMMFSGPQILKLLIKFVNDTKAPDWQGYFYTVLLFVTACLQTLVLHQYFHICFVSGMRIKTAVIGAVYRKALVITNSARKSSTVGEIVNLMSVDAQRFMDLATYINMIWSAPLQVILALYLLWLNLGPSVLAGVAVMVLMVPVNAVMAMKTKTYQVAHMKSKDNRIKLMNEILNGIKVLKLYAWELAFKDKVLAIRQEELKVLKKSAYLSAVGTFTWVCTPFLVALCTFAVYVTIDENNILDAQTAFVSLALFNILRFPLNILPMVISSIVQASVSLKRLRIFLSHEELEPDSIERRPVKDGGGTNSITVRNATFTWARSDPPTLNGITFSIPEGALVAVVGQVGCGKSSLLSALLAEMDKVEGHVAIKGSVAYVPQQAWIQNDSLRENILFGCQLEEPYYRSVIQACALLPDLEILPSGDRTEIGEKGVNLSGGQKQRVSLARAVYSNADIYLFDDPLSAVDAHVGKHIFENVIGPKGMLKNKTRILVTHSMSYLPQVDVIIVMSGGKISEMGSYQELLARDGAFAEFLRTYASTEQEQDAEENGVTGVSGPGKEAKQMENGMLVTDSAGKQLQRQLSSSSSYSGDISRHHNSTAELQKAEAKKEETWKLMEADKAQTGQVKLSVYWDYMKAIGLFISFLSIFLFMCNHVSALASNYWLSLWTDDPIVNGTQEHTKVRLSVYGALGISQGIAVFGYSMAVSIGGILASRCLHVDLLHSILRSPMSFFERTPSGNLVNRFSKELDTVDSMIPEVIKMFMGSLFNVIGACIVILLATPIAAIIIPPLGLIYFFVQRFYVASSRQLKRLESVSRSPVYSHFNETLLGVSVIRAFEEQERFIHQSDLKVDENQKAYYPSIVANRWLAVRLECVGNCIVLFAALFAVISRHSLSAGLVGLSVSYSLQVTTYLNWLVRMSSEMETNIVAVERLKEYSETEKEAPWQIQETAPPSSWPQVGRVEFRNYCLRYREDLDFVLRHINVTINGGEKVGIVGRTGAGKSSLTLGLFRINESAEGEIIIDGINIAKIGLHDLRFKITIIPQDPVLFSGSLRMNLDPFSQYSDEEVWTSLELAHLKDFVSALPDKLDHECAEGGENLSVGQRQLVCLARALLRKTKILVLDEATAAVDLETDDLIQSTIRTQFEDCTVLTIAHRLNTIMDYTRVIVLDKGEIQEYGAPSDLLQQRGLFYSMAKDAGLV
Procedure, shortened: (§1)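 Inside-out membrane vesicles from HEK cells stably transfected with human MRP1. Vesicle protein (2 μg) incubated in Tris-sucrose buffer pH 7.4 with 400 nM [3H]E2-17βG, 4 mM ATP or AMP and 10 mM MgCl2, 3 min at 37 °C, in duplicate; DMSO ≤1% final. Stopped by ice-cold dilution and rapid filtration, then scintillation counted. ATP-dependent uptake taken as ATP minus AMP values; inhibition reported as percent.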

P-gp (ABCB1) = P-gp (ABCB1) (Homo sapiens, UniProt P08183); assay: Induction of ATPase activity of human His10-tagged P-gp expressed in BHK cells assessed as inorganic phosphate release after 30 mins relative to control; assay type: cell-based; details: human His10-tagged P-gp expressed in BHK cells, read-out: FC
P-gp (ABCB1), sequence (P08183 whole entry): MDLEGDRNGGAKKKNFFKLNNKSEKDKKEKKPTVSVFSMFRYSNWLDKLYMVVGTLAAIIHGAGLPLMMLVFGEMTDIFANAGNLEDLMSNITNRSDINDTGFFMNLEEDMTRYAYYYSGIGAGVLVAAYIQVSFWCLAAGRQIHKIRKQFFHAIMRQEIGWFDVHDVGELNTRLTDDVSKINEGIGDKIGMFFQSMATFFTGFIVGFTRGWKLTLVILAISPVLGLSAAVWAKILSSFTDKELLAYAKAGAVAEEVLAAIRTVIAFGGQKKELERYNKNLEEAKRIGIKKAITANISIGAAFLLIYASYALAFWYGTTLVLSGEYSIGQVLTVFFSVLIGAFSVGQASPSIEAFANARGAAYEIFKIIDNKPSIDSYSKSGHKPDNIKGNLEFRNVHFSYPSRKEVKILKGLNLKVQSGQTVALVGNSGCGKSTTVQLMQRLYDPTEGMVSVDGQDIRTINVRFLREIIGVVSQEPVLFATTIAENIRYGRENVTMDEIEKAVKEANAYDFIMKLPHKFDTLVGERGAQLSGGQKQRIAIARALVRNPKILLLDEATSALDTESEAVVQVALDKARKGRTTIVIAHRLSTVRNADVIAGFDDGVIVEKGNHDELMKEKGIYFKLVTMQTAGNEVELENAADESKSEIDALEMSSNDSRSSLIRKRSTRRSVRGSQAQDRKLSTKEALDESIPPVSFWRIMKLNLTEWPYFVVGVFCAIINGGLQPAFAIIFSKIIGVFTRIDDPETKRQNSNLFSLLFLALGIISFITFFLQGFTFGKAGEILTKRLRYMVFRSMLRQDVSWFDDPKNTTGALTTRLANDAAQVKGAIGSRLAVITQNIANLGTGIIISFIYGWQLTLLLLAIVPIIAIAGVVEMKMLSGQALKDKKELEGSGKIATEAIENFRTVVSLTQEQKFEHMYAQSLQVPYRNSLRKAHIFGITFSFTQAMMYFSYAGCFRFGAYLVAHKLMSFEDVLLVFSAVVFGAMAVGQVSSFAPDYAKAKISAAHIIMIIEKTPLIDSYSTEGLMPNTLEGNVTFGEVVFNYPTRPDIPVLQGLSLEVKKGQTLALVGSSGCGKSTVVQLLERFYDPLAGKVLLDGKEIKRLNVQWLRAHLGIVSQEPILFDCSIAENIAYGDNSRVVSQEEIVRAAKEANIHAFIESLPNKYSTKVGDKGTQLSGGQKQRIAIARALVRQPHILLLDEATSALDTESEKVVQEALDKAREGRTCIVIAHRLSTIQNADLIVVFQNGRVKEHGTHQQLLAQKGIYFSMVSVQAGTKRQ
Procedure, shortened: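 Human P-gp with C-terminal His10 tag, stably expressed in BHK cells, purified by Ni-chelate chromatography and mixed 1:1 with 10 mg/mL sheep brain phosphatidylethanolamine in TBS (10 mM Tris/HCl pH 7.4, 150 mM NaCl), then sonicated. Compound titrated, 30 min at 37 °C. Inorganic phosphate released from ATP measured. Vmax expressed as fold over basal activity; KM is the concentration giving half-maximal stimulation.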

[2] = molecular target: T1, MRP1 (Multidrug resistance-associated protein 1); assay: Inhibition of human MRP1 mediated uptake of [3H]E2-17betaG in HEK cell membrane vesicles at 30 uM by liquid scintillation counting relative to control; assay type: cell membranes, HEK293; details: HEK cell membrane vesicles with human MRP1, probe [3H]E2-17betaG; procedure, shortened: as §1
MDCK-II [3] = assay: Inhibition of P-gp expressed in MDCK2-MDR1 cells at 5 uM by calcein AM accumulation assay relative to LSN 335984; assay type: cell-based
Procedure, shortened: (§2)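 MDCKII cells transfected with wild-type human MDR1, seeded at 40000 cells/well and used on day 4. Washed in DPBS with 10 mM HEPES pH 7.4, then compound in the same buffer 30 min at 37 °C. Replaced with compound plus 0.5 μg/mL calcein AM for a further 20 min. Fluorescence read at Ex 485/Em 530 nm. Signal expressed relative to 5 μM LSN 335984, taken as complete inhibition; vehicle 0.25% DMSO. IC50 from 1:1 serial dilutions by variable-slope sigmoidal fit.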

MDCK-II [4] = assay: Inhibition of P-gp expressed in MDCK2-MDR1 cells at 25 uM by calcein AM accumulation assay relative to LSN 335984; assay type: cell-based; procedure, shortened: as §2
[5] = molecular target: T1, MRP1 (Multidrug resistance-associated protein 1); assay: Inhibition of human MRP1 mediated uptake of [3H]E2-17betaG in HEK cell membrane vesicles at 5 uM by liquid scintillation counting relative to control; assay type: cell membranes, HEK293; details: HEK cell membrane vesicles with human MRP1, probe [3H]E2-17betaG
Procedure, shortened: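 Inside-out vesicles from stably transfected HEK-MRP1 cells (2 μg protein) in Tris-sucrose buffer pH 7.4 with [³H]E₂17βG 400 nM, ATP or AMP 4 mM, MgCl₂ 10 mM, 3 min at 37 °C, compound at 5 μM; DMSO ≤1%; stopped by ice-cold dilution, rapid filtration, scintillation counting; ATP-dependent uptake = ATP minus AMP; duplicate wells.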

[6] = molecular target: ATP-dependent translocase ABCB1 (Homo sapiens, UniProt P08183); assay: Inhibition of VER-stimulated human His10-tagged P-gp ATPase activity expressed in BHK cells after 15 mins; assay type: cell-based
ATP-dependent translocase ABCB1, sequence (P08183 whole entry): as above

[7] = molecular target: T1, MRP1 (Multidrug resistance-associated protein 1); assay: Inhibition of human MRP1-mediated uptake of [3H]E2-17betaG in HEK cell membrane vesicles at 10 uM by liquid scintillation counter; assay type: cell membranes, HEK293; details: HEK cell membrane vesicles with human MRP1, probe [3H]E2-17betaG; procedure, shortened: as §1
[8] = Octanol-water partition coefficient, log P of the compound in PBS at pH 7.4 after 1 hr by shake flask method; assay type: physicochemical
Procedure, shortened: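 Shake-flask method: saturated n-octanol solution shaken with an equal volume of PBS pH 7.4 for 3–5 min, then left to settle 1 h at 23 °C. Concentration in each layer measured spectrophotometrically.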

[9] = Inhibition of P-gp expressed in MDCK2-MDR1 cells by calcein AM accumulation assay; assay type: cell-based; details: MDCK-II
Procedure, shortened: as §2, with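 “min.” for “min. Fluorescence read at Ex 485/Em 530 nm. Signal expressed relative to 5 μM LSN 335984, taken as complete inhibition; vehicle 0.25% DMSO.”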

[10] = Inhibition of P-gp mediated [3H]VIN efflux in MDCK2-MDR1 cells by scintillation counter; assay type: cell-based; details: MDCK-II
Procedure, shortened: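 MDCKII-MDR1 monolayers on Transwell filters, used on day 6. Rinsed in DPBSH, then preincubated 30 min at 37 °C with compound ([…]) in BSA/DPBSH. [3H]vinblastine (0.25 μCi/mL) plus compound added basolaterally and fresh compound solution added apically. Apical buffer replaced every 10 min; apical radioactivity counted by scintillation. IC50 fitted.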

[11] = Normalized ratio of the compound assessed as ratio of PBA/AB in absence of LSN 335984 to ratio of PBA/AB in presence of LSN 335984 in MDCK2-MDR1 cells at 5 uM after 1 hr; assay type: ADME, cell-based, Canis lupus familiaris; details: dog, mdck-mdr1, 1 h
Procedure, shortened: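 MDCKII-MDR1 cells seeded at 50000 cells/cm² on Transwell filters, used on day 6. Preincubated 30 min with 4.3 mg/mL BSA in DPBSH, with or without 5 μM LSN 335984. Compound (5 μM) added to the apical or basolateral donor chamber and incubated 1 h at 37 °C with nutation. Donor and receiver samples quantified by LC-MS/MS. AB and BA permeabilities calculated. Normalized ratio is the BA/AB ratio without inhibitor divided by the ratio with inhibitor.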

P-glycoprotein (MDR1) [12] = assay: P-glycoprotein-mediated transport in MDCK2-MDR1 cells assessed as permeability across apical to basolateral side at 5 uM after 1 hr; details: dog, MDCK-MDR1
P-glycoprotein (MDR1) [13] = assay: P-glycoprotein-mediated transport in MDCK2-MDR1 cells assessed as permeability across basolateral to apical side at 5 uM after 1 hr; details: dog, MDCK-MDR1

Cc1cc(-c2ccccc2)[s+]c(-c2ccccc2)c1
inhibition at 1 µM [1]: 0%

CC(C)(C)c1cc(-c2ccccc2)cc(C(C)(C)C)[se+]1
inhibition at 1 µM [1]: 0% | fold induction at 0.5 h (P-gp (ABCB1)): 1.4

CCN(CC)C(=O)c1ccccc1-c1cc(C(C)(C)C)[te+]c(C(C)(C)C)c1
inhibition at 30 µM [2]: 45% | fold induction at 0.5 h (P-gp (ABCB1)): 6.9

CC(C)(C)c1cc(-c2ccccc2)cc(C(C)(C)C)[te+]1
inhibition at 30 µM [2]: 34% | fold induction at 0.5 h (P-gp (ABCB1)): 1.5

CCN(CC)C(=O)c1ccccc1-c1cc(-c2ccc(N(C)C)cc2)[s+]c(C(C)(C)C)c1
inhibition at 30 µM [2]: 43% | fold induction at 0.5 h (P-gp (ABCB1)): 13.5 | inhibition (MDCK-II [3]): 2% | inhibition (MDCK-II [4]): 13%

CC(C)(C)c1cc(-c2ccc(C(=S)N3CCCCC3)s2)cc(C(C)(C)C)[se+]1
inhibition at 30 µM [2]: 81% | fold induction at 0.5 h (P-gp (ABCB1)): 4.3

c1ccc(-c2cc(-c3ccc(N4CCOCC4)cc3)[te+]c(-c3ccc(N4CCOCC4)cc3)c2)cc1
inhibition at 30 µM [2]: 89% | fold induction at 0.5 h (P-gp (ABCB1)): 4

CCCCc1cc(-c2ccc(N(C)C)cc2)cc(-c2ccc(N(C)C)cc2)[s+]1
inhibition at 5 µM [5]: 70% | fold induction at 0.5 h (P-gp (ABCB1)): 5.9

CC(C)(C)c1cc(-c2ccccc2)cc(C(C)(C)C)[s+]1
inhibition at 30 µM [2]: 33% | fold induction at 0.5 h (P-gp (ABCB1)): 2.9 | inhibition (MDCK-II [3]): 0% | inhibition (MDCK-II [4]): 1%

CN(C)c1ccc(-c2cc(-c3ccc(N(C)C)cc3)[s+]c(C(C)(C)C)c2)cc1
inhibition at 30 µM [2]: 94% | fold induction at 0.5 h (P-gp (ABCB1)): 7.2

CN(C)c1ccc(-c2cc(-c3ccccc3)cc(C(C)(C)C)[s+]2)cc1
inhibition at 30 µM [2]: 50% | fold induction at 0.5 h (P-gp (ABCB1)): 6.9

CC(C)(C)c1cc(-c2ccc(C(=O)O)s2)cc(C(C)(C)C)[se+]1
inhibition at 5 µM [5]: 15% | fold induction at 0.5 h (P-gp (ABCB1)): < 1.4 | IC50 [6]: 111 µM

CCN(CC)C(=O)c1ccccc1-c1cc(C(C)(C)C)[se+]c(C(C)(C)C)c1
inhibition at 30 µM [2]: 31% | fold induction at 0.5 h (P-gp (ABCB1)): 5.9

CN(C)c1ccc(-c2cc(-c3ccc(C(=S)N4CCCCC4)s3)cc(C(C)(C)C)[s+]2)cc1.[Cl-]
inhibition at 1 µM [1]: 36% | inhibition at 30 µM [2]: 93% | fold induction at 0.5 h (P-gp (ABCB1)): 5.2 | inhibition (MDCK-II [3]): 31% | inhibition (MDCK-II [4]): 74% | inhibition at 10 µM [7]: 93% | logD at 1 h [8]: 2.1 | IC50 [9]: 38 µM | IC50 [10]: 11.5 µM | Ratio [11]: 705 | Papp A-B at 1 h, 5 µM (P-glycoprotein (MDR1) [12]): 0.03 ×10⁻⁶ cm/s | Papp B-A at 1 h, 5 µM (P-glycoprotein (MDR1) [13]): 32 ×10⁻⁶ cm/s

Cc1cc(C(C)(C)C)[se+]c(C(C)(C)C)c1
inhibition at 30 µM [2]: 0%

CC(C)(C)c1cc(-c2ccc(C(=O)N3CCCCC3)s2)cc(C(C)(C)C)[s+]1.F[P-](F)(F)(F)(F)F
inhibition at 1 µM [1]: 0% | fold induction at 0.5 h (P-gp (ABCB1)): 5.5 | inhibition (MDCK-II [4]): < 7% | inhibition at 10 µM [7]: 11% | logD at 1 h [8]: 0.2 | Ratio [11]: 10 | Papp A-B at 1 h, 5 µM (P-glycoprotein (MDR1) [12]): 0.38 ×10⁻⁶ cm/s | Papp B-A at 1 h, 5 µM (P-glycoprotein (MDR1) [13]): 5.9 ×10⁻⁶ cm/s
